{"data": "Measurements from different studies", "effect on": "cell growth or viability", "note": "Each line is one published result; the experiments were not run side by side."}
{"SMILES": "CC(C)(C)c1cc(NC(=O)Nc2ccc(-c3cn4c(n3)sc3cc(OCCN5CCOCC5)ccc34)cc2)no1", "cell line": "NOMO-1", "time": "72 h", "quantity": "GI50", "result": "> 10000 nM"}
{"SMILES": "COc1ccc2/c(=N/c3ccccc3NC(=O)[C@H](C)N)cc(-c3ccc4c(c3)OCCO4)oc2c1", "cell line": "MCF7", "method": "CCK-8", "concentration": "1 µM", "quantity": "inhibition", "result": "8.55%"}
{"SMILES": "COc1ccc(NC(=O)Nc2ccc(-c3cn(Cc4ccc(C)cc4)nn3)cc2)cc1", "cell line": "MCF7", "method": "CCK-8", "concentration": "50 µM", "time": "48 h", "quantity": "viability", "result": "81.1%"}
{"SMILES": "Nc1ccccc1/N=c1\\cc(-c2ccc3c(c2)OCO3)oc2ccccc12", "cell line": "MCF7", "method": "CCK-8", "concentration": "1 µM", "quantity": "inhibition", "result": "7.65%"}
{"SMILES": "O=C(C[C@@H](C(F)F)n1ccc(F)n1)N1CCC(O)(Cn2cnc3c(cnn3-c3ccc(F)cc3)c2=O)CC1", "cell line": "CAPAN-1", "method": "SRB", "concentration": "9.145 nM", "time": "5 days", "quantity": "viability", "result": "94.6%"}
{"SMILES": "COc1ccc2/c(=N/c3ccccc3NC(=O)[C@@H](N)C(C)(C)C)cc(-c3ccc4c(c3)OCO4)oc2c1", "cell line": "MCF7", "method": "CCK-8", "concentration": "1 µM", "quantity": "inhibition", "result": "14.2%"}
{"SMILES": "COc1ccc(NC(=O)Nc2cccc(-c3cn(Cc4ccccc4C)nn3)c2)cc1", "cell line": "MCF7", "method": "CCK-8", "concentration": "50 µM", "time": "72 h", "quantity": "viability", "result": "72.3%"}
{"SMILES": "CCc1nc(C(N)=O)c(Nc2ccc(N3CCC(N4CCN(C)CC4)CC3)c(OC)c2)nc1NC1CCOCC1", "cell line": "NOMO-1", "time": "72 h", "quantity": "GI50", "result": "2540 nM"}
{"SMILES": "C[C@H](Nc1ccc2c(c1)OCCn1cc(N3C(=O)OC[C@H]3C(F)F)nc1-2)C(N)=O", "cell line": "HCC1954", "method": "ATP luminescence", "time": "5 days", "quantity": "EC50", "result": "155 nM"}
{"SMILES": "Cc1ccccc1Cn1cc(-c2cccc(NC(=O)Nc3ccc(F)cc3)c2)nn1", "cell line": "MCF7", "method": "CCK-8", "concentration": "50 µM", "time": "72 h", "quantity": "viability", "result": "58.8%"}
{"SMILES": "NCCC(=O)Nc1ccccc1/N=c1\\cc(-c2ccc3nc(N)oc3c2)oc2ccccc12", "cell line": "MCF7", "method": "CCK-8", "concentration": "1 µM", "quantity": "inhibition", "result": "46%"}
{"SMILES": "O=C(Nc1ccc(Cl)cc1)Nc1cccc(-c2cn(Cc3ccc(Cl)cc3)nn2)c1", "cell line": "MCF7", "method": "CCK-8", "concentration": "50 µM", "time": "48 h", "quantity": "viability", "result": "104%"}
{"SMILES": "O=C(Nc1ccccc1/N=c1\\cc(-c2ccc3c(c2)OCO3)oc2ccccc12)N1CCOCC1", "cell line": "MCF7", "method": "CCK-8", "concentration": "1 µM", "quantity": "inhibition", "result": "12.9%"}
{"SMILES": "COc1ccc(NC(=O)NCc2cn(Cc3ccc(C)cc3)nn2)cc1", "cell line": "MCF7", "method": "CCK-8", "concentration": "50 µM", "time": "72 h", "quantity": "viability", "result": "101%"}
{"SMILES": "CNCCC(=O)Nc1ccccc1/N=c1\\cc(-c2ccc3nc(N)oc3c2)oc2ccccc12", "cell line": "MCF7", "method": "CCK-8", "concentration": "1 µM", "quantity": "inhibition", "result": "31.9%"}
{"SMILES": "Cc1n[nH]c2ccc3nc(-c4ccc(C(=O)NCCN(C)C)cc4)c4c(c3c12)CCCC4", "cell line": "NOMO-1", "time": "72 h", "quantity": "GI50", "result": "1060 nM"}
{"SMILES": "O=C(Nc1ccc(Cl)cc1)Nc1cccc(-c2cn(Cc3cccc(Cl)c3)nn2)c1", "cell line": "MCF7", "method": "CCK-8", "concentration": "50 µM", "time": "48 h", "quantity": "viability", "result": "92.3%"}
{"SMILES": "O=C(Nc1ccc(Cl)cc1)Nc1cccc(-c2cn(Cc3cccc(Br)c3)nn2)c1", "cell line": "MCF7", "method": "CCK-8", "concentration": "50 µM", "time": "48 h", "quantity": "viability", "result": "85.3%"}
{"SMILES": "NCCC(=O)Nc1ccccc1/N=c1\\cc(-c2ccc3c(c2)OCO3)oc2ccccc12", "cell line": "MCF7", "method": "CCK-8", "concentration": "1 µM", "quantity": "inhibition", "result": "-5.6%"}
{"SMILES": "CN(C)CCNC(=O)c1ccc(-c2nc3ccc4[nH]ncc4c3c3c2CCCCC3)cc1", "cell line": "NOMO-1", "time": "72 h", "quantity": "GI50", "result": "2270 nM"}
{"SMILES": "O=C(Nc1ccc(Cl)cc1)Nc1ccc(-c2cn(Cc3ccc(Br)cc3)nn2)cc1", "cell line": "MCF7", "method": "CCK-8", "concentration": "50 µM", "time": "48 h", "quantity": "viability", "result": "93.7%"}
{"SMILES": "CN(C)CCNC(=O)c1ccc(-c2nc3ccc4[nH]ncc4c3c3c2CCCCC3)c(F)c1", "cell line": "NOMO-1", "time": "72 h", "quantity": "GI50", "result": "1330 nM"}
{"SMILES": "O=C(NCc1cn(Cc2ccc(Br)cc2)nn1)Nc1ccc(Cl)cc1", "cell line": "MCF7", "method": "CCK-8", "concentration": "50 µM", "time": "72 h", "quantity": "viability", "result": "91.2%"}
{"SMILES": "O=C(Nc1ccccc1/N=c1\\cc(-c2ccc3c(c2)OCCO3)oc2cc(F)ccc12)N1CCOCC1", "cell line": "MCF7", "method": "CCK-8", "concentration": "1 µM", "quantity": "inhibition", "result": "16.7%"}
{"SMILES": "COc1ccc(NC(=O)Nc2cccc(-c3cn(Cc4ccc(Cl)cc4)nn3)c2)cc1", "cell line": "MCF7", "method": "CCK-8", "concentration": "50 µM", "time": "72 h", "quantity": "viability", "result": "104%"}
{"SMILES": "O=C(NCc1cn(Cc2ccc(Cl)cc2)nn1)Nc1ccccc1Br", "cell line": "MCF7", "method": "CCK-8", "concentration": "50 µM", "time": "72 h", "quantity": "viability", "result": "88.6%"}
{"SMILES": "COc1ccc(NC(=O)Nc2cccc(-c3cn(Cc4ccc(C)cc4)nn3)c2)cc1", "cell line": "MCF7", "method": "CCK-8", "concentration": "50 µM", "time": "48 h", "quantity": "viability", "result": "104%"}
{"SMILES": "O=C(Nc1ccc(Cl)cc1)Nc1ccc(-c2cn(Cc3ccc(Cl)cc3)nn2)cc1", "cell line": "MCF7", "method": "CCK-8", "concentration": "50 µM", "time": "72 h", "quantity": "viability", "result": "98%"}
